Measurements: ChEMBL document CHEMBL5058577, “EUbOPEN Chemogenomics Library 2 (Multiplex)” (2022)

Test system: U2OS
Assay: Multiplex assay against U2OS
Format: toxicity, cell-based
Details: human
Procedure, shortened: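 Phenotypes for tubulin, mitochondrial mass and membrane permeability are expressed as per cents of healthy-nucleus cells. Cells were stained live at seeding with Hoechst33342, BioTracker Green Microtubule Cytoskeleton Dye, MitoTracker Red and Annexin V Alexa Fluor 680, then imaged after compound addition on a CQ1 microscope at 37°C and 5% CO2. Machine-learning gating in CellPathfinder separated Hoechst high-intensity objects from normal cells, divided normal cells by nuclear state (healthy, pyknosed, fragmented) and divided pyknosed cells into mitotic or apoptotic.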

[1] = 12 h, 1 µM, compound concentration 1 uM, replicate 1
[2] = 12 h, 1 µM, compound concentration 1 uM, replicate 2
[3] = 12 h, 10 µM, compound concentration 10 uM, replicate 1
[4] = 12 h, 10 µM, compound concentration 10 uM, replicate 2
[5] = 24 h, 1 µM, compound concentration 1 uM, replicate 1
[6] = 24 h, 1 µM, compound concentration 1 uM, replicate 2
[7] = 24 h, 10 µM, compound concentration 10 uM, replicate 1
[8] = 24 h, 10 µM, compound concentration 10 uM, replicate 2
[9] = 48 h, 1 µM, compound concentration 1 uM, replicate 1
[10] = 48 h, 1 µM, compound concentration 1 uM, replicate 2
[11] = 48 h, 10 µM, compound concentration 10 uM, replicate 1
[12] = 48 h, 10 µM, compound concentration 10 uM, replicate 2

CN[C@@H](C)C(=O)N[C@H](C(=O)N1CCC[C@H]1C(=O)Nc1snnc1-c1ccccc1)C1CCCCC1 [GDC-0152]
Population Apoptotic (%) [1]: 60%
Population Fragmented Nuclei (%) [1]: 25%
Population Healthy Nuclei (%) [1]: 61%
Population Hoechst High Intensity Objects (%) [1]: 5%
Population Membrane Permeable-Phenotype (%) [1]: 51%
Population Mitochondria Different-Phenotype (%) [1]: 24%
Population Mitotic Cells (%) [1]: 39%
Population Normal (%) [1]: 94%
Population Pyknosed Nuclei (%) [1]: 13%
Population Tubulin-Different-Phenotype (%) [1]: 47%
Total Cell Count [1]: 176
Population Apoptotic (%) [2]: 89%
Population Fragmented Nuclei (%) [2]: 21%
Population Healthy Nuclei (%) [2]: 60%
Population Hoechst High Intensity Objects (%) [2]: 11%
Population Membrane Permeable-Phenotype (%) [2]: 50%
Population Mitochondria Different-Phenotype (%) [2]: 38%
Population Mitotic Cells (%) [2]: 10%
Population Normal (%) [2]: 88%
Population Pyknosed Nuclei (%) [2]: 17%
Population Tubulin-Different-Phenotype (%) [2]: 52%
Total Cell Count [2]: 121
Population Apoptotic (%) [3]: 72%
Population Fragmented Nuclei (%) [3]: 39%
Population Healthy Nuclei (%) [3]: 44%
Population Hoechst High Intensity Objects (%) [3]: 4%
Population Membrane Permeable-Phenotype (%) [3]: 65%
Population Mitochondria Different-Phenotype (%) [3]: 61%
Population Mitotic Cells (%) [3]: 27%
Population Normal (%) [3]: 95%
Population Pyknosed Nuclei (%) [3]: 16%
Population Tubulin-Different-Phenotype (%) [3]: 76%
Total Cell Count [3]: 208
Population Apoptotic (%) [4]: 70%
Population Fragmented Nuclei (%) [4]: 18%
Population Healthy Nuclei (%) [4]: 65%
Population Hoechst High Intensity Objects (%) [4]: 5%
Population Membrane Permeable-Phenotype (%) [4]: 73%
Population Mitochondria Different-Phenotype (%) [4]: 70%
Population Mitotic Cells (%) [4]: 29%
Population Normal (%) [4]: 94%
Population Pyknosed Nuclei (%) [4]: 15%
Population Tubulin-Different-Phenotype (%) [4]: 91%
Total Cell Count [4]: 114
Population Apoptotic (%) [5]: 72%
Population Fragmented Nuclei (%) [5]: 21%
Population Healthy Nuclei (%) [5]: 55%
Population Hoechst High Intensity Objects (%) [5]: 5%
Population Membrane Permeable-Phenotype (%) [5]: 20%
Population Mitochondria Different-Phenotype (%) [5]: 18%
Population Mitotic Cells (%) [5]: 27%
Population Normal (%) [5]: 94%
Population Pyknosed Nuclei (%) [5]: 23%
Population Tubulin-Different-Phenotype (%) [5]: 19%
Total Cell Count [5]: 196
Population Apoptotic (%) [6]: 85%
Population Fragmented Nuclei (%) [6]: 34%
Population Healthy Nuclei (%) [6]: 44%
Population Hoechst High Intensity Objects (%) [6]: 8%
Population Membrane Permeable-Phenotype (%) [6]: 25%
Population Mitochondria Different-Phenotype (%) [6]: 28%
Population Mitotic Cells (%) [6]: 14%
Population Normal (%) [6]: 91%
Population Pyknosed Nuclei (%) [6]: 21%
Population Tubulin-Different-Phenotype (%) [6]: 27%
Total Cell Count [6]: 144
Population Apoptotic (%) [7]: 68%
Population Fragmented Nuclei (%) [7]: 36%
Population Healthy Nuclei (%) [7]: 43%
Population Hoechst High Intensity Objects (%) [7]: 3%
Population Membrane Permeable-Phenotype (%) [7]: 53%
Population Mitochondria Different-Phenotype (%) [7]: 59%
Population Mitotic Cells (%) [7]: 31%
Population Normal (%) [7]: 96%
Population Pyknosed Nuclei (%) [7]: 20%
Population Tubulin-Different-Phenotype (%) [7]: 59%
Total Cell Count [7]: 220
Population Apoptotic (%) [8]: 92%
Population Fragmented Nuclei (%) [8]: 20%
Population Healthy Nuclei (%) [8]: 40%
Population Hoechst High Intensity Objects (%) [8]: 10%
Population Membrane Permeable-Phenotype (%) [8]: 59%
Population Mitochondria Different-Phenotype (%) [8]: 65%
Population Mitotic Cells (%) [8]: 7%
Population Normal (%) [8]: 89%
Population Pyknosed Nuclei (%) [8]: 38%
Population Tubulin-Different-Phenotype (%) [8]: 81%
Total Cell Count [8]: 121
Population Apoptotic (%) [9]: 93%
Population Fragmented Nuclei (%) [9]: 35%
Population Healthy Nuclei (%) [9]: 32%
Population Hoechst High Intensity Objects (%) [9]: 8%
Population Membrane Permeable-Phenotype (%) [9]: 16%
Population Mitochondria Different-Phenotype (%) [9]: 12%
Population Mitotic Cells (%) [9]: 6%
Population Normal (%) [9]: 91%
Population Pyknosed Nuclei (%) [9]: 32%
Population Tubulin-Different-Phenotype (%) [9]: 9%
Total Cell Count [9]: 246
Population Apoptotic (%) [10]: 88%
Population Healthy Nuclei (%) [10]: 30%
Population Membrane Permeable-Phenotype (%) [10]: 38%
Population Mitochondria Different-Phenotype (%) [10]: 17%
Population Mitotic Cells (%) [10]: 11%
Population Pyknosed Nuclei (%) [10]: 34%
Population Tubulin-Different-Phenotype (%) [10]: 27%
Total Cell Count [10]: 170
Population Apoptotic (%) [11]: 100%
Population Fragmented Nuclei (%) [11]: 47%
Population Healthy Nuclei (%) [11]: 22%
Population Hoechst High Intensity Objects (%) [11]: 11%
Population Membrane Permeable-Phenotype (%) [11]: 39%
Population Mitochondria Different-Phenotype (%) [11]: 39%
Population Mitotic Cells (%) [11]: 0%
Population Normal (%) [11]: 88%
Population Pyknosed Nuclei (%) [11]: 29%
Population Tubulin-Different-Phenotype (%) [11]: 43%
Total Cell Count [11]: 246
Population Apoptotic (%) [12]: 98%
Population Fragmented Nuclei (%) [12]: 45%
Population Healthy Nuclei (%) [12]: 8%
Population Hoechst High Intensity Objects (%) [12]: 14%
Population Membrane Permeable-Phenotype (%) [12]: 80%
Population Mitochondria Different-Phenotype (%) [12]: 50%
Population Mitotic Cells (%) [12]: 1%
Population Normal (%) [12]: 85%
Population Pyknosed Nuclei (%) [12]: 45%
Population Tubulin-Different-Phenotype (%) [12]: 80%
Total Cell Count [12]: 138
